Source: ChEMBL document CHEMBL4808162, “Constraining the Side Chain of C-Terminal Amino Acids in Apelin-13 Greatly Increases Affinity, Modulates Signaling, and Improves the Pharmacokinetic Profile” (J Med Chem, 2021)
Peptide text beside a SMILES is read from it.

How the values were obtained:
Rattus norvegicus = assay: Hypotensive effect in Sprague-Dawley rat assessed as drop in mean arterial blood pressure at 19.6 nmol/kg, iv bolus injection measured after 1 min; assay type: functional
Method in brief: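 Male Sprague-Dawley rats (250−300 g) under ketamine/xylazine (87/13 mg/kg i.m.) on a thermostatic pad. Mean arterial pressure recorded through a right carotid catheter. Saline vehicle bolus given, then 5 min later the peptide i.v. at 19.6 nmol/kg (n = 5) or 65 nmol/kg.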

[1] = molecular target: T1, Apelin receptor (Homo sapiens) (UniProt P35414); assay: Agonist activity at human APJ receptor expressed in HEK293T cells co-expressing PDZ-Rho-Gef-RLucll and rGFP-CAAX assessed as induction of recruitment of Galpha12 to cell membrane using coelenterazine luciferase substrate incubated for 5 mins by BRET assay relative to control; assay type: functional, cell-based; conditions: HEK293, filed as partial agonist
T1 sequence (whole entry): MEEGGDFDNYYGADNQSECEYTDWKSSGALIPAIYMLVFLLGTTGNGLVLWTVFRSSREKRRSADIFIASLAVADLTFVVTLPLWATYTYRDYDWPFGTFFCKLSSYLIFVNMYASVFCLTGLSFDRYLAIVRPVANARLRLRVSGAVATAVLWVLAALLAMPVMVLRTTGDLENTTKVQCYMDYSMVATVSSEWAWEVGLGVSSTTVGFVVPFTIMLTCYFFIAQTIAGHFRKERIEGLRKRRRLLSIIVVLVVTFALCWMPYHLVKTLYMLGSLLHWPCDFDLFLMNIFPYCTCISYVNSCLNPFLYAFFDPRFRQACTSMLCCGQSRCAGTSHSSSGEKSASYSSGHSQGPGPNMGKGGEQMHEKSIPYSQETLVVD
Method in brief: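 HEK293T cells (35 000/well) transiently transfected with PEI 48 h before assay, carrying hAPJ, Gα12, Gβ1, Gγ1 and the ebBRET pair PDZ-RhoGEF-RLucII / rGFP-CAAX. Ligand stimulation for 5 min. Curves fitted as normalized variable-slope dose-response with Hill slope shared; eight experiments, each singly.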

Apelin receptor [2] = molecular target: T2, Apelin receptor (Homo sapiens, UniProt P35414); assay: Agonist activity at human APJ receptor expressed in HEK293T cells co-expressing PDZ-Rho-Gef-RLucll and rGFP-CAAX assessed as induction of recruitment of Galpha12 to cell membrane using coelenterazine luciferase substrate incubated for 5 mins by BRET assay; assay type: functional, cell-based, HEK293
T2 sequence (P35414 whole entry): T1 sequence (whole entry)

[3] = Stability in Sprague-Dawley rat plasma assessed as half life measured up to 24 hrs by UPLC-MS analysis; assay type: ADME, cell-free
Method in brief: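 Peptide (6 μL of 1 mM aqueous solution) incubated with 27 μL male Sprague-Dawley rat plasma at 37 °C. Time points 0, 1, 2, 4, 7, 24 h, or 0–120 min for labile peptides. Reaction quenched with acetonitrile-ethanol containing N,N-dimethylbenzamide internal standard, filtered, then UPLC-MS. t1/2 from one-phase exponential decay; at least three experiments.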

Apelin receptor [4] = molecular target: T2, Apelin receptor; assay: Agonist activity at human APJ receptor expressed in HEK293T cells co-expressing Galphai1 RlucII assessed as dissociation of Galphai1 from Gbetta/gamma subunit measured using coelenterazine luciferase substrate incubated for 5 mins by BRET assay; assay type: functional, cell-based, HEK293
Apelin receptor [5] = molecular target: T2, Apelin receptor; assay: Agonist activity at human APJ receptor expressed in HEK293 cells co-expressing Rlucll-beta-arrestin2 assessed as induction of beta-arrestin2 recruitment to receptor incubated for 30 mins by BRET assay; assay type: functional, cell-based
Apelin receptor [6] = molecular target: T2, Apelin receptor; assay: Displacement of [125I] [NIe75,Tyr77]Pyr-apelin-13 from YFP-tagged human APJ receptor expressed in HEK293 cells incubated for 1 hr by gamma counting analysis; assay type: cell-based
[7] = molecular target: Angiotensin-converting enzyme 2 (Rattus norvegicus, UniProt Q5EGZ1); assay: Stability of the compound assessed as recombinant rat ACE2-mediated degradation measured up to 24 hrs by UPLC-MS analysis; assay type: ADME
Angiotensin-converting enzyme 2, sequence (Q5EGZ1 whole entry): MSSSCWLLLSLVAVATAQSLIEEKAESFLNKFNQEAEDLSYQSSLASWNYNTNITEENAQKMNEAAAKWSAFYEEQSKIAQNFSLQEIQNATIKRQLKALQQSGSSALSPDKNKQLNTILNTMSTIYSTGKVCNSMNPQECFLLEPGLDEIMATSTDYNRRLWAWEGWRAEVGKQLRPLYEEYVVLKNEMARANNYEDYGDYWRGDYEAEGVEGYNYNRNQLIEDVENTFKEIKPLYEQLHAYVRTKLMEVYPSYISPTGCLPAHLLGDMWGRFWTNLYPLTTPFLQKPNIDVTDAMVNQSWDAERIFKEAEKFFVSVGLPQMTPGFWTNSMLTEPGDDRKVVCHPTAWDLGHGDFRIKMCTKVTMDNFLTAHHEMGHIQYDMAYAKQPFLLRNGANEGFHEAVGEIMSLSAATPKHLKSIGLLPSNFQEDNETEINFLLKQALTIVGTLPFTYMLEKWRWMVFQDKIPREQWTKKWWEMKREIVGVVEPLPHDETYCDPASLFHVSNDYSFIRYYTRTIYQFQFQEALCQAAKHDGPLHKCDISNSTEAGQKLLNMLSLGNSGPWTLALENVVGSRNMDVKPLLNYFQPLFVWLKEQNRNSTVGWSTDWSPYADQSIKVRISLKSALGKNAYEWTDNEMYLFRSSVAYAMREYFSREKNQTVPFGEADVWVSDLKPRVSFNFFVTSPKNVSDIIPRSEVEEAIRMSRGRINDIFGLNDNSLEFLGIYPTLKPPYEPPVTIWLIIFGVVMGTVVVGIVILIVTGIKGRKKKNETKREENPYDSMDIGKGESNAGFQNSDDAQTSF
Method in brief: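 Recombinant rat ACE2 at 20 nM final in 100 mM Tris-HCl, 100 mM NaCl, 10 μM ZnCl2, pH 7.4. Peptide at 50 μM final with N,N-dimethylbenzamide internal standard, incubated 1, 2 and 24 h at 37 °C with shaking. Reaction stopped with EDTA; blank used pre-inactivated enzyme. Remaining peptide measured by UPLC-MS in SIM mode, oxidized forms summed; n = 3.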

[8] = Clearance in Sprague-Dawley rat plasma at 3 mg/kg, iv bolus injection measured up to 240 mins by LC-MS/MS analysis; assay type: ADME, organism-based
Method in brief: (§1)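 Male Sprague-Dawley rats (250−300 g, 8−10 weeks), jugular vein catheter placed 24 h before dosing, n = 3. Single i.v. bolus in 0.9% saline at 3 mg/kg. Blood drawn at 5, 10, 30, 60, 120, 240 min into K2-EDTA tubes. Plasma cleaned by acetonitrile precipitation and HLB, then quantified by LC-MS/MS.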

[9] = Half life in Sprague-Dawley rat plasma at 3 mg/kg, iv bolus injection measured up to 240 mins by LC-MS/MS analysis; assay type: ADME, organism-based; method in brief: as §1
[10] = AUCtot in Sprague-Dawley rat plasma at 3 mg/kg, iv bolus injection measured up to 240 mins by LC-MS/MS analysis; assay type: ADME, organism-based; design: route intravenous, dose 3 mg/kg, time <=240; conditions: in vivo, 4 h; method in brief: as §1

| Structure (SMILES) | EC50 (Apelin receptor [2]) | half-life [3] | EC50 (Apelin receptor [4]) | EC50 (Apelin receptor [5]) | Ki (Apelin receptor [6]) | also measured |
| --- | --- | --- | --- | --- | --- | --- |
| CCCC[C@H](NC(=O)[C@@H]1CCCN1C(=O)CNC(=O)[C@H](CCCCN)NC(=O)[C@H](Cc1cnc[nH]1)NC(=O)[C@H](CO)NC(=O)[C@H](CC(C)C)NC(=O)[C@H](CCCNC(=N)N)NC(=O)[C@@H]1CCCN1C(=O)[C@H](CCCNC(=N)N)NC(=O)[C@@H]1CCC(=O)N1)C(=O)N[C@H]1Cc2c([nH]c3ccccc23)CN([C@@H](Cc2ccccc2)C(=O)O)C1=O [listing 1 of 2 here] | – | – | – | – | – | Activity (Rattus norvegicus): 30 mmHg |
| CCCC[C@H](NC(=O)[C@@H]1CCCN1C(=O)CNC(=O)[C@H](CCCCN)NC(=O)[C@H](Cc1cnc[nH]1)NC(=O)[C@H](CO)NC(=O)[C@H](CC(C)C)NC(=O)[C@H](CCCNC(=N)N)NC(=O)[C@@H]1CCCN1C(=O)[C@H](CCCNC(=N)N)NC(=O)[C@@H]1CCC(=O)N1)C(=O)N1CCC[C@H]1C(=O)N[C@](C)(Cc1ccc(OCc2ccccc2)cc1)C(=O)O | 4.4 nM | 0.9 h | 2.7 nM | 30 nM | – | Emax [1]: 46%; Activity (Rattus norvegicus): 30 mmHg |
| CCCC[C@H](NC(=O)[C@@H]1CCCN1C(=O)CNC(=O)[C@H](CCCCN)NC(=O)[C@H](Cc1cnc[nH]1)NC(=O)[C@H](CO)NC(=O)[C@H](CC(C)C)NC(=O)[C@H](CCCNC(=N)N)NC(=O)[C@@H]1CCCN1C(=O)[C@H](CCCNC(=N)N)NC(=O)[C@@H]1CCC(=O)N1)C(=O)N[C@H](Cc1cccc2ccccc12)C(=O)N1Cc2[nH]c3ccccc3c2C[C@@H]1C(=O)O | 25 nM | 7.8 h | 6 nM | 96 nM | 1.01 nM | – |
| CCCC[C@H](NC(=O)[C@@H]1CCCN1C(=O)CNC(=O)[C@H](CCCCN)NC(=O)[C@H](Cc1cnc[nH]1)NC(=O)[C@H](CO)NC(=O)[C@H](CC(C)C)NC(=O)[C@H](CCCNC(=N)N)NC(=O)[C@@H]1CCCN1C(=O)[C@H](CCCNC(=N)N)NC(=O)[C@@H]1CCC(=O)N1)C(=O)N[C@@H](Cc1c[nH]c2ccccc12)C(=O)N[C@@H](Cc1ccccc1)C(=O)O | – | 0.2 h | – | – | – | EC50 (Apelin receptor [2]; hek293): 17 nM; Stabilty [7]: Unstable; EC50 (Apelin receptor [4]; hek293): 3.8 nM; Ki (Apelin receptor [6]; hek293): 0.18 nM; EC50 (Apelin receptor [5]; hek293): 38 nM |
| CCCC[C@H](NC(=O)[C@@H]1CCCN1C(=O)CNC(=O)[C@H](CCCCN)NC(=O)[C@H](Cc1cnc[nH]1)NC(=O)[C@H](CO)NC(=O)[C@H](CC(C)C)NC(=O)[C@H](CCCNC(=N)N)NC(=O)[C@@H]1CCCN1C(=O)[C@H](CCCNC(=N)N)NC(=O)[C@@H]1CCC(=O)N1)C(=O)N1CCC[C@H]1C(=O)N1Cc2ccccc2C[C@H]1C(=O)O | 88 nM | 1.3 h | 2.5 nM | 67 nM | 1.1 nM | – |
| CCCC[C@H](NC(=O)[C@@H]1CCCN1C(=O)CNC(=O)[C@H](CCCCN)NC(=O)[C@H](Cc1cnc[nH]1)NC(=O)[C@H](CO)NC(=O)[C@H](CC(C)C)NC(=O)[C@H](CCCNC(=N)N)NC(=O)[C@@H]1CCCN1C(=O)[C@H](CCCNC(=N)N)NC(=O)[C@@H]1CCC(=O)N1)C(=O)N[C@@H](Cc1cccc2ccccc12)C(=O)NC(Cc1ccccc1)(Cc1ccccc1)C(=O)O (HELM PEPTIDE1{[Glp].R.P.R.L.S.H.K.G.P.[Nle].[O=C([C@H](Cc1cccc2ccccc12)N[*:1])[*:2]].[O=C(O)C(Cc1ccccc1)(Cc1ccccc1)N[*:1]]}$$$$V2.0) [listing 1 of 2 here] | – | – | – | – | – | Activity (Rattus norvegicus): 30 mmHg |
| CCCC[C@H](NC(=O)[C@@H]1CCCN1C(=O)CNC(=O)[C@H](CCCCN)NC(=O)[C@H](Cc1cnc[nH]1)NC(=O)[C@H](CO)NC(=O)[C@H](CC(C)C)NC(=O)[C@H](CCCNC(=N)N)NC(=O)[C@@H]1CCCN1C(=O)[C@H](CCCNC(=N)N)NC(=O)[C@@H]1CCC(=O)N1)C(=O)N[C@H](Cc1cccc2ccccc12)C(=O)N[C@H](Cc1cc(C2CCCC2)c(O)c(C2CCCC2)c1)C(=O)O | 178 nM | > 24 h | 10 nM | 95 nM | 1.1 nM | – |
| CCCC[C@H](NC(=O)[C@@H]1CCCN1C(=O)CNC(=O)[C@H](CCCCN)NC(=O)[C@H](Cc1cnc[nH]1)NC(=O)[C@H](CO)NC(=O)[C@H](CC(C)C)NC(=O)[C@H](CCCNC(=N)N)NC(=O)[C@@H]1CCCN1C(=O)[C@H](CCCNC(=N)N)NC(=O)[C@@H]1CCC(=O)N1)C(=O)N[C@H]1Cc2c([nH]c3ccccc23)CN([C@@H](Cc2ccccc2)C(=O)O)C1=O [listing 2 of 2 here] | – | 5.8 h | – | – | – | EC50 (Apelin receptor [2]; hek293): 11 nM; Stabilty [7]: Stable; clearance [8]: 23 mL/min/kg; half-life [9]: 0.333 h; EC50 (Apelin receptor [4]; hek293): 2.5 nM; Ki (Apelin receptor [6]; hek293): 0.08 nM; EC50 (Apelin receptor [5]; hek293): 25 nM; AUC [10]: 0.13 mg·min/mL |
| CCCC[C@H](NC(=O)[C@@H]1CCCN1C(=O)CNC(=O)[C@H](CCCCN)NC(=O)[C@H](Cc1cnc[nH]1)NC(=O)[C@H](CO)NC(=O)[C@H](CC(C)C)NC(=O)[C@H](CCCNC(=N)N)NC(=O)[C@@H]1CCCN1C(=O)[C@H](CCCNC(=N)N)NC(=O)[C@@H]1CCC(=O)N1)C(=O)N[C@@H](Cc1cccc2ccccc12)C(=O)NC(Cc1ccccc1)(Cc1ccccc1)C(=O)O (HELM PEPTIDE1{[Glp].R.P.R.L.S.H.K.G.P.[Nle].[O=C([C@H](Cc1cccc2ccccc12)N[*:1])[*:2]].[O=C(O)C(Cc1ccccc1)(Cc1ccccc1)N[*:1]]}$$$$V2.0) [listing 2 of 2 here] | 2.8 nM | 7.3 h | 3.8 nM | 36 nM | 0.08 nM | Stabilty [7]: Stable; clearance [8]: 27 mL/min/kg; half-life [9]: 0.433 h; AUC [10]: 0.12 mg·min/mL |
| CCCC[C@H](NC(=O)[C@@H]1CCCN1C(=O)CNC(=O)[C@H](CCCCN)NC(=O)[C@H](Cc1cnc[nH]1)NC(=O)[C@H](CO)NC(=O)[C@H](CC(C)C)NC(=O)[C@H](CCCNC(=N)N)NC(=O)[C@@H]1CCCN1C(=O)[C@H](CCCNC(=N)N)NC(=O)[C@@H]1CCC(=O)N1)C(=O)N[C@H](Cc1cccc2ccccc12)C(=O)N1Cc2ccccc2C(C)(C)C1C(=O)O (some centres not stated) | 10 nM | 6.3 h | 4.1 nM | 34 nM | 0.16 nM | – |
| CCCC[C@H](NC(=O)[C@@H]1CCCN1C(=O)CNC(=O)[C@H](CCCCN)NC(=O)[C@H](Cc1cnc[nH]1)NC(=O)[C@H](CO)NC(=O)[C@H](CC(C)C)NC(=O)[C@H](CCCNC(=N)N)NC(=O)[C@@H]1CCCN1C(=O)[C@H](CCCNC(=N)N)NC(=O)[C@@H]1CCC(=O)N1)C(=O)N[C@H](Cc1cccc2ccccc12)C(=O)N1Cc2ccccc2C(C)C1C(=O)O (some centres not stated) | 111 nM | 5.3 h | 4.3 nM | 44 nM | 0.4 nM | – |
